For assay [1], the target named is T1, NUAK family SNF1-like kinase 1 (Homo sapiens) (UniProt O60285).
T1 sequence (whole entry): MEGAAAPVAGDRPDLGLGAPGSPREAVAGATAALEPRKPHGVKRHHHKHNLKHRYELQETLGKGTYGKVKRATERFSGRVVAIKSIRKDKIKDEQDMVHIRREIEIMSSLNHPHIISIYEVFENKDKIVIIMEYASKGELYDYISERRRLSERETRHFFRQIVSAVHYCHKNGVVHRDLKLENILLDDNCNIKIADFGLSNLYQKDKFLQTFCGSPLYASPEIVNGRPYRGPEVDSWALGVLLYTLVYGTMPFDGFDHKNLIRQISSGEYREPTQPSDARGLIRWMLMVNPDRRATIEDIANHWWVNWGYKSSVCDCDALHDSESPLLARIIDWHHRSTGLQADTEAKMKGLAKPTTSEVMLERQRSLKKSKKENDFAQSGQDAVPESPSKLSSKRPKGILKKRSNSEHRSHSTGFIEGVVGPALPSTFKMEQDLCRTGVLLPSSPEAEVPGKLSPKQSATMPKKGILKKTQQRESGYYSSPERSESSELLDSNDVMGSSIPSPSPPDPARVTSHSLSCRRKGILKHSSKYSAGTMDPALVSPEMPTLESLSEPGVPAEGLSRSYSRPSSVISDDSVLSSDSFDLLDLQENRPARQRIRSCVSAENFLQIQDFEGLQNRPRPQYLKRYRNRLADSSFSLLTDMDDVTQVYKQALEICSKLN
As to the kind of experiment: Inhibition of ARK5 at 10 uM.

Assay [2] addresses Vascular endothelial growth factor receptor 2 (Homo sapiens) (UniProt P35968). Kind of assay: Inhibition of VGFR2 at 10 uM.
The test system of assay [3] is Serine/threonine-protein kinase B-raf (Homo sapiens), P15056 [V600E]. As to the kind of experiment: Inhibition of B-Raf V600E mutant at 10 uM.
Sequence of Serine/threonine-protein kinase B-raf (Homo sapiens), P15056 [V600E] (P15056 whole entry V600E): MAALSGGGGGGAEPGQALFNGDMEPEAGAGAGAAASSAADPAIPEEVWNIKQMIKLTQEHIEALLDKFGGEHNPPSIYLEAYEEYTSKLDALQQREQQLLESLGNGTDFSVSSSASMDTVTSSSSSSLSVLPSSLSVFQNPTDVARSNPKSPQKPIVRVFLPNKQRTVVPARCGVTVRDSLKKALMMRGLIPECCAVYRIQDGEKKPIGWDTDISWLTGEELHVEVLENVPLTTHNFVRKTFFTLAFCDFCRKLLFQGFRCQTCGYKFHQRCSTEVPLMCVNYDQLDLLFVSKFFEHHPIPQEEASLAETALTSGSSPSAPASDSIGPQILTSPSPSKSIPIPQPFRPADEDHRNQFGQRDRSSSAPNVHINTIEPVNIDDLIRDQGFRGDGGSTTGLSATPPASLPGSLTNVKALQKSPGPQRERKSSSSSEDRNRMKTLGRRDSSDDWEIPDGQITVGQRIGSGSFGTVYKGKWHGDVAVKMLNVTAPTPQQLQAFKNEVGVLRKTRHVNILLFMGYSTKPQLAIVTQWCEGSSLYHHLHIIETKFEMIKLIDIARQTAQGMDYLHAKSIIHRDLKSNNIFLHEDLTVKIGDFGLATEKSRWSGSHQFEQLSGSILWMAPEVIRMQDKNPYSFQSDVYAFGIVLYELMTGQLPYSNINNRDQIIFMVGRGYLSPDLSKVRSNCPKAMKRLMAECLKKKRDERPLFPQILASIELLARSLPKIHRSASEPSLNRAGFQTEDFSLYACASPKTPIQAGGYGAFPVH
The target in assay [4] is Focal adhesion kinase 1 (Homo sapiens) (UniProt Q05397). As to the kind of experiment: Inhibition of FAK at 10 uM.
Sequence of Focal adhesion kinase 1 (Homo sapiens) (Q05397 2-1052 limits assumed): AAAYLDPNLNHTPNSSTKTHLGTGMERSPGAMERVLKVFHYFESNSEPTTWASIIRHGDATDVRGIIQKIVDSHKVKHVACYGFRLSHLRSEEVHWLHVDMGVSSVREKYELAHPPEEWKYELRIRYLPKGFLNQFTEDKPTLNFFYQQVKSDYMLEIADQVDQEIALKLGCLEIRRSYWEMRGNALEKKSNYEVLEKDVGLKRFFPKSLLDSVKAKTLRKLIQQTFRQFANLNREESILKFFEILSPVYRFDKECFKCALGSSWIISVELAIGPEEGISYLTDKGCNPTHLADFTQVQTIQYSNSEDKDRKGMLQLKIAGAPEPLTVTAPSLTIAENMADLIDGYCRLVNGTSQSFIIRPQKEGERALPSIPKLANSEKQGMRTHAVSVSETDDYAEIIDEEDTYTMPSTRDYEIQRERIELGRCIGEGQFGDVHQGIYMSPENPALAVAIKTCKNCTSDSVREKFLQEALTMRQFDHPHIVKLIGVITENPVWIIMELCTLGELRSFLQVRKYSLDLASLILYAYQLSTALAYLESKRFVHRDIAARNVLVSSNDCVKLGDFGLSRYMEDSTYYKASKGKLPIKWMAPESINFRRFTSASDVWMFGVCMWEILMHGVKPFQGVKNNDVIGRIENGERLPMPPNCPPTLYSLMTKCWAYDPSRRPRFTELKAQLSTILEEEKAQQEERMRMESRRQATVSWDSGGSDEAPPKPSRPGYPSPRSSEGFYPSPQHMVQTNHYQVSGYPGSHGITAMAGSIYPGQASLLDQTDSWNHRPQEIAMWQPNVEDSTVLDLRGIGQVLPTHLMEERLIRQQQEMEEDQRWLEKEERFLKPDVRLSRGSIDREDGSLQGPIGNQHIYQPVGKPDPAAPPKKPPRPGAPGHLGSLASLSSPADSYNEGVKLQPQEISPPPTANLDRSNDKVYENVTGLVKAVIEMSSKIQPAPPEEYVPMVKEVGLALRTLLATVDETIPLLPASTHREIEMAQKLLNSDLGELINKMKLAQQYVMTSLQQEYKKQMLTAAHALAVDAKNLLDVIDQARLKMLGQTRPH
For assay [5], the target named is T2, Serine/threonine-protein kinase PLK4 (Homo sapiens) (UniProt O00444).
T2 sequence (whole entry): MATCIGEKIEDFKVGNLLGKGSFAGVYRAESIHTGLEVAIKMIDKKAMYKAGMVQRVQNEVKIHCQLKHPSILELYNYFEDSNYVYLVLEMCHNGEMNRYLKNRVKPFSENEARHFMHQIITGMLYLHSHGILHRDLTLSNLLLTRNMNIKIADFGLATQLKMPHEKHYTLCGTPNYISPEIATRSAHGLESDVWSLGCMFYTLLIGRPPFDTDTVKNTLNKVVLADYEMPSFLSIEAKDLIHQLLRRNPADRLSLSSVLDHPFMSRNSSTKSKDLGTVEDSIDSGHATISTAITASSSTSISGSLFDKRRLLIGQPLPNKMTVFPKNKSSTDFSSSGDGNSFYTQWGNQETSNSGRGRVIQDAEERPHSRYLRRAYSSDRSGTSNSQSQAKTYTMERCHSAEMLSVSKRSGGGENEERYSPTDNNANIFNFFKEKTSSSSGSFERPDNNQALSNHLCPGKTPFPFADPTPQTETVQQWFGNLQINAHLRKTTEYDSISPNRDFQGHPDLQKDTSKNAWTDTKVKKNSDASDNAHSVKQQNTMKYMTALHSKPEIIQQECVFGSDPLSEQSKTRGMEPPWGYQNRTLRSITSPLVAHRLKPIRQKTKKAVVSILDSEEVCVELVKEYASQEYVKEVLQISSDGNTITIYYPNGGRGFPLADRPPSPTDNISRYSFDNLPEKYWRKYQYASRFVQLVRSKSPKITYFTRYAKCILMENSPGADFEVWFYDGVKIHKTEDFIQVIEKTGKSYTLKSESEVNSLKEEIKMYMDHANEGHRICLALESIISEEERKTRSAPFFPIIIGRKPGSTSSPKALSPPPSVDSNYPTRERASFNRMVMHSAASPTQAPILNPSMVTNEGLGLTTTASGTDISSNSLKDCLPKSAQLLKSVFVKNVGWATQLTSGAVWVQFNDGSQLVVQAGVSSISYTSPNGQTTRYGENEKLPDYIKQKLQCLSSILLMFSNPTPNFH
As to the kind of experiment: Inhibition of SAK at 10 uM.

The target in assay [6] is Insulin receptor (Homo sapiens) (UniProt P06213). Kind of assay: Inhibition of INSR at 10 uM.
Assay [7] addresses Tyrosine-protein kinase receptor UFO (Homo sapiens) (UniProt P30530). As to the kind of experiment: Inhibition of AXL at 10 uM.
Assay [8] addresses RAC-alpha serine/threonine-protein kinase (Homo sapiens) (UniProt P31749). As to the kind of experiment: Inhibition of AKT1 at 10 uM.
In assay [9] the target is Insulin-like growth factor 1 receptor (Homo sapiens) (UniProt P08069). As to the kind of experiment: Inhibition of IGF1R at 10 uM.
In assay [10] the target is Serine/threonine-protein kinase N1 (Homo sapiens) (UniProt Q16512). Kind of assay: Inhibition of PRK1 at 10 uM.
Sequence of Serine/threonine-protein kinase N1 (Homo sapiens) (Q16512 2-942 limits assumed): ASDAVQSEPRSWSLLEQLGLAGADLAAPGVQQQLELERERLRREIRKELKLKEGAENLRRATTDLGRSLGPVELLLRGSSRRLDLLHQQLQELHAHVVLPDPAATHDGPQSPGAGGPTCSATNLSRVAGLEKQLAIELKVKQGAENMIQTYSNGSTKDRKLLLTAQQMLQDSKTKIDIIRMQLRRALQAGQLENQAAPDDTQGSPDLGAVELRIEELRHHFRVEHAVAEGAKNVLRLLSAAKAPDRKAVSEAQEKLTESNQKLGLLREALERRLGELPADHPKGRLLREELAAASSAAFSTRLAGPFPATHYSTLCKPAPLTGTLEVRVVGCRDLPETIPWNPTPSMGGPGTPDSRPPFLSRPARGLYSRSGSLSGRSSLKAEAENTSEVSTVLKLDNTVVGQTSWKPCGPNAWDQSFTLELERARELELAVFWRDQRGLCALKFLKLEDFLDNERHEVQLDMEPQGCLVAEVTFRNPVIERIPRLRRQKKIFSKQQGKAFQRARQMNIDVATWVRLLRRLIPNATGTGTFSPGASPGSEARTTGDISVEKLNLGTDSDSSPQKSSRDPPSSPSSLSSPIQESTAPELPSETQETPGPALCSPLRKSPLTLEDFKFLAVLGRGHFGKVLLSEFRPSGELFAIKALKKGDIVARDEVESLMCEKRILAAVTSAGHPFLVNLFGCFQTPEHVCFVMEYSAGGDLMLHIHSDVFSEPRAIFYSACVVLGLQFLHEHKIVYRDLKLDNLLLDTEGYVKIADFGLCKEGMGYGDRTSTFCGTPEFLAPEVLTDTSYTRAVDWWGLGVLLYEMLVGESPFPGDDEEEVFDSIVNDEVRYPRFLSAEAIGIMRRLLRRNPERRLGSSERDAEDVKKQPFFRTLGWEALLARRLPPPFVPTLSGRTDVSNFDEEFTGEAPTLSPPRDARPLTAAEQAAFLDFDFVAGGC
Assay [11] concerns the target BDNF/NT-3 growth factors receptor (Homo sapiens) (UniProt Q16620). As to the kind of experiment: Inhibition of TRKB at 10 uM.
The target of assay [12] is Hepatocyte growth factor receptor (Homo sapiens) (UniProt P08581). Kind of assay: Inhibition of MET at 10 uM.
In assay [13] the target is Aurora kinase B (Homo sapiens) (UniProt Q96GD4). Kind of assay: Inhibition of Aurora B at 10 uM.
Assay [14] deals with Proto-oncogene tyrosine-protein kinase Src (Homo sapiens) (UniProt P12931). Kind of assay: Inhibition of SRC at 10 uM.
Assay [15] in a line: Inhibition of p38 assessed as rate of ATF-2 phosphorylation by immunosorbent non-radioactive enzyme assay. In a few lines:
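p38α MAP kinase ELISA-type (immunosorbent, non-radioactive) assay. Enzyme was incubated with ATP at 100 µM, ATF-2 as substrate, and test compound at 10^-5 to 10^-8 M. Activity was read as the rate of ATF-2 phosphorylation. SB203580 served as the reference inhibitor.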

Assay [16] addresses Casein kinase II subunit alpha (Homo sapiens) (UniProt P68400). As to the kind of experiment: Inhibition of CK2alpha1 at 10 uM.
The target in assay [17] is Serine/threonine-protein kinase PLK1 (Homo sapiens) (UniProt P53350). As to the kind of experiment: Inhibition of PLK1 at 10 uM.
Sequence of Serine/threonine-protein kinase PLK1 (Homo sapiens) (P53350 whole entry): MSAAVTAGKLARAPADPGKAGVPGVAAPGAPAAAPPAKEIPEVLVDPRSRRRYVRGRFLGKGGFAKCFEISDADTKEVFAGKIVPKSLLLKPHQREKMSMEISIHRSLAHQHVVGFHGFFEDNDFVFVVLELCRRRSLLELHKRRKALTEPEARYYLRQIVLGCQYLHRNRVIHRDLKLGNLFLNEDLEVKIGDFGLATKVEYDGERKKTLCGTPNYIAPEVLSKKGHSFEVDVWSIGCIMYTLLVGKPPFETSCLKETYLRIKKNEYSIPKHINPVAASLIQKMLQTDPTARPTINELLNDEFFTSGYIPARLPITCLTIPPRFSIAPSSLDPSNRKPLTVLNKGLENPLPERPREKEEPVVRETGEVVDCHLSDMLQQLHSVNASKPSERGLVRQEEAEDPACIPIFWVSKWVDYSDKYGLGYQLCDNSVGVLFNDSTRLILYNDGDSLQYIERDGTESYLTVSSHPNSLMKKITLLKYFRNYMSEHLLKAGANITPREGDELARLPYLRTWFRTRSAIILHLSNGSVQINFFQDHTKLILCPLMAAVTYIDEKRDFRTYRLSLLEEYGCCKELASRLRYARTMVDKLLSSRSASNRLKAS

Calls of active or inactive are those of the source. The calls are words filed in the database; no cut-off is given here.

One may read the IC50 as the point on the concentration scale where inhibition reaches its midpoint.

Sequence of RAC-alpha serine/threonine-protein kinase (Homo sapiens) (P31749 whole entry): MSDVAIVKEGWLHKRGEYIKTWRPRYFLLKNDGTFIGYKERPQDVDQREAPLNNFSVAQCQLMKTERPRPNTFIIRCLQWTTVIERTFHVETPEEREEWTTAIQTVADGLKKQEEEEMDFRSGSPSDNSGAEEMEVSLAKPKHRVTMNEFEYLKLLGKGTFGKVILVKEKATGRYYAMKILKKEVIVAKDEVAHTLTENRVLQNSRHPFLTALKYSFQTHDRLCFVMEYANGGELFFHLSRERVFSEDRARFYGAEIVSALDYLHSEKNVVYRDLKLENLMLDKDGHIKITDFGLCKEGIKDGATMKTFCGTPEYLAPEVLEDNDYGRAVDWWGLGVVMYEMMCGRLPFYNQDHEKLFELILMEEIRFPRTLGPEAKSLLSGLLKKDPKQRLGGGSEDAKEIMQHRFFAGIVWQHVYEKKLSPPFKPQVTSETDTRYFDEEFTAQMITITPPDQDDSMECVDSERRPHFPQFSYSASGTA
Sequence of Casein kinase II subunit alpha (Homo sapiens) (P68400 whole entry, looked up): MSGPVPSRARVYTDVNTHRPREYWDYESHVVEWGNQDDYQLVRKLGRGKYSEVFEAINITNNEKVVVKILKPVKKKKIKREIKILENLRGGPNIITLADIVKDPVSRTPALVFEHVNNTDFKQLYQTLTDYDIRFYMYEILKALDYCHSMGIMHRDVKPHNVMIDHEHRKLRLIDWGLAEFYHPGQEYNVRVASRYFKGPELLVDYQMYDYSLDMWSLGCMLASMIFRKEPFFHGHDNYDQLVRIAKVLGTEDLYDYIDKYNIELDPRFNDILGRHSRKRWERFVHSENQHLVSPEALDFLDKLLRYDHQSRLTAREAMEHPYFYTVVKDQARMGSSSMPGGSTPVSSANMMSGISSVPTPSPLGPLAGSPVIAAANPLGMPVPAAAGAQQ
Sequence of BDNF/NT-3 growth factors receptor (Homo sapiens) (Q16620 32-822 limits assumed): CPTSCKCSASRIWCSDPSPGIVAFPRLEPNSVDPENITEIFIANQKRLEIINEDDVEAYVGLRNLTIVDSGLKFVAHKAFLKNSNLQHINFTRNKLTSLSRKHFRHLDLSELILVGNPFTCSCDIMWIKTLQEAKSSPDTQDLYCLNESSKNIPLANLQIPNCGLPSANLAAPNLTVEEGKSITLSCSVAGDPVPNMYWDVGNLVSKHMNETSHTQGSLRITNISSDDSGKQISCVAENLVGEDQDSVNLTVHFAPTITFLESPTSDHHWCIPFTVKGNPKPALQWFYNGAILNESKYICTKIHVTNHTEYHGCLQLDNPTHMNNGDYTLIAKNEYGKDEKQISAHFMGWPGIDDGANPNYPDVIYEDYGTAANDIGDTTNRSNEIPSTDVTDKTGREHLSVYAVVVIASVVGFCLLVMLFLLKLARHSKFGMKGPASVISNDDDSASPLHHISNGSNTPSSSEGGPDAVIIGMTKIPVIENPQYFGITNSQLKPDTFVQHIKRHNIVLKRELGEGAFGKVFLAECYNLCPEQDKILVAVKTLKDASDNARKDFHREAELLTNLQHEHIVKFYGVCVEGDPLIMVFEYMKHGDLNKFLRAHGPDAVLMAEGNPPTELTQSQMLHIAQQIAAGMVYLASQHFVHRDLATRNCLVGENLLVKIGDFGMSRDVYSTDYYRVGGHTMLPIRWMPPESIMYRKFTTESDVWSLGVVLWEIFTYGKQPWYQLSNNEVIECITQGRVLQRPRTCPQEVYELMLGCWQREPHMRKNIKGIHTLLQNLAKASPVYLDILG

As for `Nc1cc(F)ccc1Nc1ccc2c(c1)Oc1ccccc1NC2=O`, the inhibition entry in [1], in assay [2], in assay [3], in assay [4], in assay [5] and in assay [6] was “inactive” throughout. Further, the inhibition entry in [7], in assay [8], in [9], in [10], in assay [11] and in [12] was “inactive” throughout. Also, the inhibition result in assay [13], in assay [14], in assay [16] and in assay [17] was “inactive” throughout. In addition, the half-maximal inhibitory concentration (IC50) in [15] stood at 2.92 µM.
With `Nc1ccccc1Nc1ccc2c(c1)CC(=O)c1ccccc1C2`, the inhibition entry in assay [1], in [2], in assay [3], in assay [4], in assay [5] and in [6] was “inactive” each time. In addition, the inhibition result in assay [7], in assay [8], in assay [9], in assay [10], in assay [11] and in [12] was “inactive” in each case. In addition, the inhibition entry in [13], in assay [14], in assay [16] and in [17] was “inactive” each time. Moreover, in assay [15], the IC50 was determined as 2.1 µM.
Consider `O=C1Cc2ccccc2Oc2cc(Nc3ccccc3)ccc21`, for which the 50% inhibitory concentration (IC50) in assay [15] was determined as 2.92 µM.
In the case of `Nc1ccccc1Nc1ccc2c(c1)CCc1ccccc1C2=O`, the half-inhibitory concentration (IC50) in assay [15] was determined as 0.05 µM.
Consider `Nc1ccccc1Nc1ccc2c(c1)C(=O)Cc1ccccc1C2`, for which the inhibition result in assay [1], in assay [2], in assay [3], in assay [4], in assay [5] and in [6] was “inactive” in each case. In addition, the inhibition entry in assay [7], in assay [8], in assay [9], in assay [10], in [11] and in [12] was “inactive” in each case. The inhibition entry in [13], in assay [14], in assay [16] and in assay [17] was “inactive” each time. Also, in assay [15], the IC50 is 4.01 µM.
For `Nc1cc(F)ccc1Nc1ccc2c(c1)CC(=O)c1ccccc1C2`, the inhibition entry in assay [1], in assay [2], in [3], in assay [4], in assay [5] and in assay [6] was “inactive” throughout. Also, the inhibition result in assay [7], in assay [8], in [9], in assay [10], in assay [11] and in assay [12] was “inactive” in each case. Besides, the inhibition entry in [13], in [14], in assay [16] and in [17] was “inactive” in each case. In [15], the IC50 amounted to 0.98 µM.
For the molecule `O=C1Cc2ccc(Nc3ccccc3)cc2Cc2ccccc21`, the inhibition result in assay [1], in assay [2], in assay [3], in assay [4], in assay [5] and in assay [6] was “inactive” in each case. The inhibition entry in assay [7], in [8], in assay [9], in [10], in assay [11] and in assay [12] was “inactive” in each case. In addition, the inhibition result in assay [13], in assay [14], in assay [16] and in assay [17] was “inactive” throughout. In addition, the half-maximal inhibitory concentration (IC50) in [15] worked out at 3.21 µM.
Consider `O=C1Cc2ccccc2Cc2cc(Nc3ccc(F)cc3F)ccc21`, for which the inhibition entry in assay [1], in assay [2], in assay [3], in assay [4], in assay [5] and in assay [6] was “inactive” each time. Also, the inhibition entry in assay [7], in [8], in assay [9], in [10], in assay [11] and in assay [12] was “inactive” each time. Further, the inhibition result in assay [13], in [14], in assay [16] and in [17] was “inactive” each time. Further, in assay [15], the half-inhibitory concentration (IC50) was 1.51 µM.
For `Nc1cc(F)ccc1Nc1ccc2c(c1)Oc1ccccc1CC2=O`, the 50% inhibitory concentration (IC50) in assay [15] was 1.63 µM.
For `O=C1Cc2ccccc2Cc2cc(Nc3ccccc3)ccc21`, the inhibition result in assay [1], in assay [2], in [3], in assay [4], in assay [5] and in [6] was “inactive” each time. Moreover, the inhibition entry in assay [7], in assay [8], in assay [9], in [10], in assay [11] and in assay [12] was “inactive” in each case. In addition, the inhibition result in assay [13], in [14], in assay [16] and in [17] was “inactive” in each case. Besides, the IC50 in assay [15] was found to be 1.75 µM.
Turning to `Nc1ccccc1Nc1ccc2c(c1)Oc1ccccc1CC2=O`, the IC50 in assay [15] turned out to be 1.2 µM.
